The text below walks through data of PMC6148440 (Journal of Medicinal Chemistry, 2018).

A short description of data set [1]: Calculated LD50 on mice, extrapolated from zebrafish embryo LC50. To be noted: mouse.
The subject of data set [2] is zebrafish embryos. The data set is described as follows: Acute toxicity assay on zebrafish embryos. Type of data set: in vivo, zebrafish (Danio rerio), strain AB. To be noted: zebrafish embryos, 96 hpf; mortality score >20% assumed as the effect. A digest of the protocol: (§1)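 Embryos of strain AB were collected in E3 medium and sorted at 3 hpf, with 20 healthy embryos per condition. Medium was replaced by compound in 0.1% DMSO/E3, made from a 100 mM DMSO stock, at five log concentrations, either 0.01–100 μM or 0.1 μM–1 mM. Embryos were held at 28.5 °C from 3 to 96 hpf, and coagulated eggs were removed at 24 h. LC50 came from a sigmoidal fit of mortality. Controls were 0.1% DMSO in triplicate (repeat if mortality >20%) and DEAB at 0.1 μM–1 mM.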

Data set [3] can be described thus: Acute toxicity assay on zebrafish embryos. The note with it: AB, zebrafish, in vivo. Type of data set: in vivo, zebrafish (Danio rerio), strain AB. A digest of the protocol:
as §1

Data set [4] relates to bloodstream forms of T. brucei brucei. The data set is described as follows: In vitro antitrypanosomal activity, bloodstream forms. Type of data set: cell-based, T. brucei brucei S427 (S16). The note with it: for IC50: Trypanosoma brucei, 72 h, read-out: IC50 parasite T. brucei; for SI T. brucei: selectivity index IC50(MRC-5)/IC50(parasite). A digest of the protocol: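 Bloodstream forms were kept in HMI-9 with 10% hiFBS at 37 °C, 5% CO2. Parasites at 1 × 10^4/mL were exposed to increasing compound concentrations for 72 h under the same conditions. Proliferation was read by alamarBlue fluorescence (excitation 550, emission 590 nm), and IC50 was derived from this.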

Data set [5] relates to P. falciparum. The data set is described as follows: In vitro antimalarial activity, [3H]-hypoxanthine incorporation. Type of data set: cell-based, P. falciparum (3D7 strain). Summed up: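 Infected erythrocytes were used at 1.5% final hematocrit and 0.6% parasitemia in RPMI 1640 with 10% AB human serum. Compounds were dissolved in DMSO and diluted in medium, with final DMSO ≤0.25%. After 48 h at 37 °C, 0.6 μCi [3H]-hypoxanthine was added per well for 18 h. Cells were harvested onto glass-fibre filters for scintillation counting. Uninfected-erythrocyte background was subtracted, and IC50 was taken as 50% growth inhibition.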

Data set [6] has as its system MRC-5 human nontumoral lung cell line. The note with it: read-out: IC50 MRC-5; MRC-5 control cell line, MTT, 72 h; cited from earlier work.
For data set [7], the system named is L. major promastigotes. The data set is described as follows: In vitro antileishmanial activity, promastigote drug susceptibility. Type of data set: cell-based, L. major (MHOM/IL/80/Friedlin). To be noted: for SI L. major: selectivity index IC50(MRC-5)/IC50(parasite). A digest of the protocol: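 Promastigotes at 1 × 10^6/mL were cultured in modified RPMI-1640 with 10% hiFBS. They were exposed to increasing compound concentrations for 72 h at 28 °C. Proliferation was measured by MTT, with absorbance read at 540 nm.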

Data set [8] deals with HT-29, MCF-7, and HeLa cancer cells. The note with it: cited from earlier work.
Data set [9] relates to P. falciparum. The note with it: read-out: concentration inhibiting 50% growth of P. falciparum; cited from earlier work.

Where “and” joins values, the source holds several entries; their conditions need not be identical. Equal values may be shown once.

Consider `CC(=O)N[C@@H]1[C@@H](O)[C@H](O)[C@@H](CO)O[C@H]1n1cc(CNc2cc3c4c(ccc5c4c2C(=O)N(CCCN(C)C)C5=O)C(=O)N(CCCN(C)C)C3=O)nn1` [Compound 2, β-glcNAc-NDI], for which, in data set [1], the LD50 (usually the dose at which mortality reaches 50%) was > 630 µmol/kg and > 607 mg/kg.
On to `C[C@H]1O[C@@H](n2cc(CNc3cc4c5c(ccc6c5c3C(=O)N(CCCN(C)C)C6=O)C(=O)N(CCCN(C)C)C4=O)nn2)[C@H](O)[C@@H](O)[C@@H]1O` [Compound 3, β-6dglc-NDI], for which the LD50 in [1] is 170 µmol/kg and 154 mg/kg.
For `CN(C)CCCN1C(=O)c2ccc3c4c(c(NCc5cn([C@@H]6O[C@H](CO)[C@@H](OC7O[C@H](CO)[C@@H](O)[C@H](O)[C@H]7O)[C@H](O)[C@H]6O)nn5)cc(c24)C1=O)C(=O)N(CCCN(C)C)C3=O.O=C(O)C(F)(F)F.O=C(O)C(F)(F)F` (stereo partly drawn) [Compound 4, β-malt-NDI], in [2], the NOEC came to 100 µM. Further, in data set [3], the LC50 – broadly, the concentration that kills 50% of the test population – at 96 hpf stood at 190000 nM. The IC50 was 99 ± 10 nM in data set [4]; 2040 ± 50 nM in data set [6]; 921 ± 51 nM in data set [7] (Leishmania major, 72 h, read-out: IC50 parasite L. major). The “SI T. brucei” value in [4] turned out to be 20.6. For the same molecule, the “SI P. falciparum” value in [5] (selectivity index IC50(MRC-5)/IC50(parasite)) is listed as 5.5. In addition, the LD50 in data set [1] was 190 µmol/kg and 206 mg/kg. In [7], the “SI L. major” value was 2.2.
Turning to `CN(C)CCCN1C(=O)c2ccc3c4c(c(NCc5cn(CCO[C@H]6O[C@H](CO)[C@@H](O)[C@H](O)[C@@H]6O)nn5)cc(c24)C1=O)C(=O)N(CCCN(C)C)C3=O` [Compound 5, α-manC2-NDI], the 50% lethal dose (LD50) in data set [1] is > 630 µmol/kg and > 609 mg/kg.
In the case of `CN(C)CCCN1C(=O)c2ccc3c4c(c(NCc5cn(CCO[C@@H]6O[C@H](CO)[C@@H](O)[C@H](O)[C@H]6O)nn5)cc(c24)C1=O)C(=O)N(CCCN(C)C)C3=O` [Compound 6, β-glcC2-NDI], in data set [8], the “fold more active than compound 1, antitumor activity” value was “approximately 10 fold”. In data set [4], the IC50 was determined as 17 ± 9 nM and the “SI T. brucei” value worked out at 41.8. The “fold more active than compound 1 against P. falciparum” value in data set [5] came out at 5 fold. Further, in data set [1], the LD50 was > 630 µmol/kg and > 609 mg/kg. Also, the “SI L. major” value in [7] was 1.3.
On to `CCCNc1cc2c3c(ccc4c3c1C(=O)N(CCCN(C)C)C4=O)C(=O)N(CCCN(C)C)C2=O` [Compound 7, NDI-prop], for which, in data set [4], the IC50 amounted to 9 ± 1 nM and the “SI T. brucei” value worked out at 40.0. The LD50 in data set [1] was 330 µmol/kg and 178 mg/kg. Also, the “SI L. major” value in data set [7] is 10.6.
Turning to `C[n+]1ccc(-c2c3nc(c(-c4cc[n+](C)cc4)c4ccc([nH]4)c(-c4cc[n+](C)cc4)c4nc(c(-c5cc[n+](C)cc5)c5ccc2[nH]5)C=C4)C=C3)cc1` [TMPyP4, reference compound], the IC50 in [9] is 5000 nM; in data set [6] it was greater than 25000 nM.
On to `Cc1ccc(C(=O)Nc2ccc(S(=O)(=O)O)c3cc(S(=O)(=O)O)cc(S(=O)(=O)O)c23)cc1NC(=O)c1cccc(NC(=O)Nc2cccc(C(=O)Nc3cc(C(=O)Nc4ccc(S(=O)(=O)O)c5cc(S(=O)(=O)O)cc(S(=O)(=O)O)c45)ccc3C)c2)c1` [suramin, reference compound], for which the IC50 in data set [4] was found to be 38 ± 3 nM.
Take `Cc1oc2nc1-c1nc(co1)-c1nc(co1)-c1nc(co1)-c1nc(co1)-c1nc(co1)C1=NC(CS1)c1nc-2c(C)o1` (centres unmarked) [telomestatin]: the IC50 in [9] was 35000 nM.
